Source: ChEMBL document CHEMBL3351942, “Rexinoids isolated from Sophora tonkinensis with a gene expression profile distinct from the synthetic rexinoid bexarotene” (J Nat Prod, 2014)
Calls of active or inactive are those of the source. No cut-off for these calls is given here.

Legend:
RAW264.7 = assay: Activation of RXR/LXR heterodimer in mouse RAW264.7 cells assessed as increase in ABCA1 mRNA level at 10 uM by quantitative RT-PCR analysis; type: cell-based
Procedure, shortened: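 RAW264.7 macrophages in DMEM/10% FBS, exposed 24 h with or without LXR agonist T0901317; ABCA1 mRNA by SYBR green qRT-PCR, β-actin-normalized, fold vs vehicle; means ± SD of three determinants, one of three independent experiments; one-way ANOVA, Bonferroni.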

F9 = assay: Activation of RAR/RXR heterodimer in mouse F9 cells assessed as increase in CYP26A1 mRNA level at 10 uM by quantitative RT-PCR analysis in presence of atRA; type: cell-based
Procedure, shortened: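 F9 teratocarcinoma cells on 0.2% gelatin-coated dishes in DMEM/10% FBS; 24 h exposure with or without atRA (0.1 μM). CYP26A1 mRNA by qRT-PCR normalized to β-actin, fold vs vehicle; means ± SD of three determinants, one of three experiments; ANOVA/Bonferroni.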

Homo sapiens = species: Homo sapiens; assay: Activation of RXR/VDR heterodimer in human hepatoma cells assessed as increase in CYP24A1 mRNA level at 10 uM in presence of VDR agonist calcitriol by quantitative RT-PCR analysis; type: cell-based
Procedure, shortened: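 HLE hepatoma cells treated 24 h with or without VD3 (0.1 μM); CYP24A1 mRNA by SYBR green qRT-PCR normalized to β-actin (delta-delta Ct), fold over vehicle; means ± SD of three determinants, representative of three experiments.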

3T3-L1 = assay: Activation of PPARgamma/RXR heterodimer in mouse 3T3-L1 cell assessed as induction of adipogenesis at 10 uM after 6 days by Oil red O-staining; type: cell-based
Procedure, shortened: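 3T3-L1 cells grown to confluence, 2 days later induced 48 h with 10% FBS, 5 μg/mL insulin, 0.25 μM dexamethasone, 0.5 mM IBMX, then 48 h insulin-only medium; compounds in DMSO added to postdifferentiation medium for 4 days. Formalin-fixed (10%, 1 h, RT), stained with Oil red O, washed, visualized.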

[1] = Activation of LXR in mouse C2C12 cells assessed as induction of ABCA1 mRNA expression at 10 uM after 24 hrs by quantitative RT-PCR analysis; type: cell-based
Procedure, shortened: (§1)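 C2C12 myoblasts grown in DMEM/10% FBS, differentiated at confluence in 2% horse serum, medium changed every other day for 5 days; myotubes treated 24 h with or without T0901317 (1 μM). Total RNA, DNase-treated, oligo(dT) RT from 0.5 μg, SYBR green qPCR; normalized to β-actin (delta-delta Ct), fold over vehicle; mean ± SD of four determinants, one of two experiments.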

[2] = Activation of LXR in mouse C2C12 cells assessed as induction of LPL mRNA expression at 10 uM after 24 hrs in presence of T0901317 by quantitative RT-PCR analysis; type: cell-based; procedure, shortened: as §1
[3] = Activation of LXR in mouse C2C12 cells assessed as induction of ApoD mRNA expression at 10 uM after 24 hrs in presence of T0901317 by quantitative RT-PCR analysis; type: cell-based; procedure, shortened: as §1
C2C12 = assay: Induction of HMOX-1 mRNA level in mouse C2C12 cells at 10 uM after 24 hrs by quantitative RT-PCR analysis; type: functional, cell-based
Procedure, shortened: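 C2C12 myoblasts were differentiated in 2% horse serum, with medium changed every other day for 5 days. The myotubes were then exposed to compound at 10 μM for 24 h. mRNA was measured by SYBR green qRT-PCR from 0.5 μg total RNA, normalized to β-actin (ΔΔCt), and expressed as fold of vehicle. Four determinants, representative of two experiments.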

[4] = biological target: T1, Peroxisome proliferator-activated receptor delta (Mus musculus) (UniProt P35396); assay: Activation of PPARdelta in mouse C2C12 cells assessed as induction of FABP3 mRNA expression at 10 uM after 24 hrs by quantitative RT-PCR analysis; type: cell-based
T1 sequence (whole entry): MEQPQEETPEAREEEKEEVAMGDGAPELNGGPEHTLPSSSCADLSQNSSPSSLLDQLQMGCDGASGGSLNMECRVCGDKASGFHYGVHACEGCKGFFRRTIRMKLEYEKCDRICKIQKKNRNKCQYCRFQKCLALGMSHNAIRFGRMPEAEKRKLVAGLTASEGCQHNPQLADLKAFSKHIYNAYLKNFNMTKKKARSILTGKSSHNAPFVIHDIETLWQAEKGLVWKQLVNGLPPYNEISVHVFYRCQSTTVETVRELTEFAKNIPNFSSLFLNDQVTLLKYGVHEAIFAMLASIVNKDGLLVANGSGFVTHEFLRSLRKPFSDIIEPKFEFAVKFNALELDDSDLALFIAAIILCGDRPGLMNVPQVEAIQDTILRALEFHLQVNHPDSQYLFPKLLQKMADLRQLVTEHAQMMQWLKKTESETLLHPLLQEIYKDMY
Procedure, shortened: (§2)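 Differentiated C2C12 myotubes (2% horse serum, 5 days) exposed 24 h with or without PPARδ agonist GW501516 (1 μM). mRNA quantified by SYBR green real-time RT-PCR, normalized to β-actin by delta-delta Ct, and expressed as fold induction vs vehicle; means ± SD of four determinants from one of two independent experiments; one-way ANOVA with Bonferroni.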

[5] = biological target: T1, Peroxisome proliferator-activated receptor delta (Mus musculus); assay: Activation of PPARdelta in mouse C2C12 cells assessed as induction of CPT1A mRNA expression at 10 uM after 24 hrs in presence of GW501516 by quantitative RT-PCR analysis; type: cell-based; procedure, shortened: as §2
[6] = biological target: T2, Peroxisome proliferator-activated receptor delta (Homo sapiens) (UniProt Q03181); assay: Activation of PPARdelta (unknown origin) by receptor-CBP cofactor complex formation assay
T2 sequence (whole entry): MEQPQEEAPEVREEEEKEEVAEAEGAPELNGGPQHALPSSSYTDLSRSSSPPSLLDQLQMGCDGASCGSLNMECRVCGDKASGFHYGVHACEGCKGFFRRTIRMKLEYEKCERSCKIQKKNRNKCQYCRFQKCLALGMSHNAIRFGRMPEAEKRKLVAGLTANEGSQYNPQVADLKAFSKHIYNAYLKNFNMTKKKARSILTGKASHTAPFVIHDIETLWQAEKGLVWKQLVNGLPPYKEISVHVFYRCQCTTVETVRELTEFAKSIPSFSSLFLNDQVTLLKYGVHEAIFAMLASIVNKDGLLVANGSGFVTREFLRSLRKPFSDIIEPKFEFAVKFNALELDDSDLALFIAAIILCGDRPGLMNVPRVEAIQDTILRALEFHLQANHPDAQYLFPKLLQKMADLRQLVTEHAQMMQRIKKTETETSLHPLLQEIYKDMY
Procedure, shortened: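 Cell-free cofactor recruitment ELISA: ligand-dependent binding of PPAR isotypes to CBP, detected by HRP-conjugated anti-PPAR antibody at OD450. Full agonists GW7647 (α), GW1929 (γ), GW501516 (δ) define 100%, vehicle 0%; efficacy as maximum B/Bmax% and potency as EC50.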

[7] = Activation of LXR in mouse C2C12 cells assessed as induction of FAS mRNA expression at 10 uM after 24 hrs by quantitative RT-PCR analysis; type: cell-based; procedure, shortened: as §1

SMILES: CC(C)=CCc1cc([C@@H]2CC(=O)c3ccc(O)c(CC=C(C)C)c3O2)cc2c1OC(C(C)(C)O)C2 (some centres not stated)
- Activity (RAW264.7): Active
- Activity (F9): Active
- Activity (Homo sapiens): inactive
- Activity (3T3-L1): Active
- Activity [1]: Active
- Activity [2]: Active
- Activity [3]: inactive
- Activity (C2C12): Active
- Activity [4]: Active
- Activity [5]: Active
- Activity [6]: inactive
- Activity [7]: inactive
